{"source": "ChEMBL document CHEMBL4364341", "about": "“Radiosensitization of Head and Neck Squamous Cell Carcinoma (HNSCC) by a Podophyllotoxin” (ACS Med Chem Lett, 2019)", "key": {"[1]": {"test_system": "FaDu", "assay": "Induction of cell cycle arrest in human FADU cells assessed as decrease in cyclin B1 at 0.5 uM incubated for 48 hrs by immunoblot analysis", "type": "functional, cell-based", "procedure,_shortened": "(§1)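 FaDu cells received compound at 0.5 μM, 5 Gy IR, or both. After 48 h, lysates were immunoblotted for NRF2, cyclin B1, CDK1, Bax and Bcl-2. Membranes were then stripped and reprobed for β-actin as the loading control.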"}, "[2]": {"test_system": "FaDu", "assay": "Antiproliferative activity against human FADU cells assessed as fractional inhibition at 5 uM after 6 days in absence of irradiation by MTT assay", "type": "functional", "procedure,_shortened": "(§2)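 FaDu or SCC-25 cells were grown in DMEM with 10% FBS at 37 °C and 5% CO2. They were seeded at 1000 cells/well in 96-well plates for 24 h, then dosed with compound (fresh DMSO stock diluted in medium) or vehicle. After 1 h, X-rays were given with a sliding 5 mm lead shield, so one plate held 0, 2.5, 5 and 10 Gy columns. After 6 days, MTT (0.5 mg/mL, 45 min) was added, then DMSO, and A570 was read. Values were normalised to the unirradiated vehicle control. Fractional inhibition = 1 − surviving fraction.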"}, "[3]": {"test_system": "FaDu", "assay": "Synergistic antiproliferative activity against human FADU cells assessed as combination index at 5 uM preincubated for 1 hr followed by irradiation with 10 Gy IR and measured after 6 days by MTT assay", "type": "functional", "procedure,_shortened": "(§3)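 Combination index was calculated by the Chou–Talalay median-effect method from the 6-day MTT viability data of the single-plate compound/X-ray (2.5, 5, 10 Gy) design. CI < 1 denotes synergy, CI = 1 additivity and CI > 1 antagonism.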"}, "[4]": {"test_system": "SCC-25", "assay": "Synergistic induction of apoptosis in human SCC25 cells at 0.5 uM followed irradiation with 5Gy IR by annexin V FITC and propidium iodide staining based flow cytometry", "type": "functional, cell-based", "conditions": "TDE = time-dependent effect", "procedure,_shortened": "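FaDu or SCC-25 cells, untreated, given 5 Gy IR, drug, or both. Apoptotic cells measured by annexin V flow cytometry 48 h after treatment. Percentage compared with control by t test.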"}, "[5]": {"biological_target": "T1, Nuclear factor erythroid 2-related factor 2 (Homo sapiens) (UniProt Q16236)", "T1 sequence (whole entry)": "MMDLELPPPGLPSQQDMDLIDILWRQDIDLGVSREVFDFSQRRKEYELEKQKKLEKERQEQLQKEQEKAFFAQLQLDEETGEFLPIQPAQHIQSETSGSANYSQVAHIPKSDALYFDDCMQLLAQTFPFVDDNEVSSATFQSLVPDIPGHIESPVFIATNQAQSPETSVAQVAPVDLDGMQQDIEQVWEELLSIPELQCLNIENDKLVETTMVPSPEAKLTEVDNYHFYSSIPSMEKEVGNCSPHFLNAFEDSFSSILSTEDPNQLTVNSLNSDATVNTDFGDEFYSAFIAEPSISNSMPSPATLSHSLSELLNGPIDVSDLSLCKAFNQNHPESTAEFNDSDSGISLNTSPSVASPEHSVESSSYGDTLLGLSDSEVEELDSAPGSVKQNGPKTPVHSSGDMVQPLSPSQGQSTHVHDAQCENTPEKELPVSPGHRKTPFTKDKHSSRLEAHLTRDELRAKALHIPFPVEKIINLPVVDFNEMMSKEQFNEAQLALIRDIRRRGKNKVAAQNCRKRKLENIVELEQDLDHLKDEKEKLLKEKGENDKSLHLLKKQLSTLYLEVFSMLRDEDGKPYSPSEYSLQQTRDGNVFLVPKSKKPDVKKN", "assay": "Inhibition of Nrf2 in human FADU cells at 0.5 uM incubated for 48 hrs by immunofluorescence analysis", "type": "cell-based", "procedure,_shortened": "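FaDu cells received compound, 5 Gy IR, or both, and Nrf2 was imaged by immunofluorescence 48 h later.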"}, "[6]": {"test_system": "FaDu", "assay": "Selectivity ratio of IC50 for antiproliferative activity against human FADU cells assessed as reduction in colony formation unit to IC50 for antiproliferative activity against human FADU cells assessed as reduction in colony formation unit followed by irradiation with 5 Gy IR", "type": "functional"}, "[7]": {"test_system": "FaDu", "assay": "Antiproliferative activity against human FADU cells assessed as fractional inhibition at 0.5 uM after 6 days in absence of irradiation by MTT assay", "type": "functional", "procedure,_shortened": "as §2"}, "[8]": {"test_system": "SCC-25", "assay": "Synergistic antiproliferative activity against human SCC25 cells assessed as fractional inhibition at 5 uM preincubated for 1 hr followed by irradiation with 5 Gy IR and measured after 6 days by MTT assay (reference value: 0.133)", "type": "functional", "procedure,_shortened": "(§4)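 SCC-25 cells seeded 1000/well in 96-well plates in DMEM/10% FBS and left 24 h. Drug or vehicle added, then after 1 h X-irradiated to 2.5, 5 or 10 Gy on one plate using a shifted lead shield. Plates incubated 6 days, then MTT (0.5 mg/mL, 45 min), DMSO solubilisation, absorbance at 570 nm. Fractional inhibition = 1 − fraction of surviving cells.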"}, "[9]": {"test_system": "FaDu", "assay": "Induction of cell cycle arrest in human FADU cells assessed as decrease in CDK1 at 0.5 uM incubated for 48 hrs by immunoblot analysis", "type": "functional, cell-based", "procedure,_shortened": "as §1"}, "[10]": {"test_system": "FaDu", "assay": "Synergistic antiproliferative activity against human FADU cells assessed as combination index at 0.5 uM preincubated for 1 hr followed by irradiation with 2.5 Gy IR and measured after 6 days by MTT assay", "type": "functional", "procedure,_shortened": "as §3"}, "[11]": {"test_system": "SCC-25", "assay": "Synergistic antiproliferative activity against human SCC25 cells assessed as combination index at 0.5 uM preincubated for 1 hr followed by irradiation with 2.5 Gy IR and measured after 6 days by MTT assay", "type": "functional", "procedure,_shortened": "(§5)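 SCC-25 cells grown in DMEM with 10% FBS at 37 °C, 5% CO2, seeded 1000 cells/well in 96-well plates and left 24 h. Drug in DMSO, diluted in complete medium, added 1 h before X-irradiation. A movable 5 mm lead shield gave 0, 2.5, 5 or 10 Gy on one plate. After 6 days, MTT readout at 570 nm. Combination index by Chou–Talalay from viability data.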"}, "[12]": {"test_system": "SCC-25", "assay": "Synergistic induction of cell cycle arrest in human SCC25 cells assessed as decrease in accumulation at G0/G1 phase at 0.5 uM followed irradiation with 5Gy IR incubated for 24 hrs by propidium iodide staining based flow cytometry", "type": "functional", "procedure,_shortened": "(§6)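 FaDu or SCC-25 cells, untreated, given 5 Gy IR, drug, or drug plus 5 Gy. Cell-cycle distribution by propidium iodide staining and flow cytometry at 6 h and 24 h after treatment. G0/G1, S and G2/M fractions compared with control by t test.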"}, "[13]": {"test_system": "FaDu", "assay": "Synergistic antiproliferative activity against human FADU cells assessed as combination index at 0.5 uM preincubated for 1 hr followed by irradiation with 5 Gy IR and measured after 6 days by MTT assay", "type": "functional", "procedure,_shortened": "as §3"}, "[14]": {"test_system": "SCC-25", "assay": "Synergistic antiproliferative activity against human SCC25 cells assessed as fractional inhibition at 0.5 uM preincubated for 1 hr followed by irradiation with 10 Gy IR and measured after 6 days by MTT assay (reference value: 0.347)", "type": "functional", "procedure,_shortened": "as §4"}, "[15]": {"test_system": "FaDu", "assay": "Synergistic induction of cell cycle arrest in human FADU cells at 0.5 uM followed by irradiation with 5Gy IR incubated for 6 hrs by propidium iodide staining based flow cytometry", "type": "functional", "procedure,_shortened": "as §6"}, "[16]": {"test_system": "SCC-25", "assay": "Synergistic antiproliferative activity against human SCC25 cells assessed as combination index at 0.05 uM preincubated for 1 hr followed by irradiation with 5 Gy IR and measured after 6 days by MTT assay", "type": "functional", "procedure,_shortened": "as §5"}, "[17]": {"test_system": "FaDu", "assay": "Synergistic antiproliferative activity against human FADU cells assessed as combination index at 0.005 uM preincubated for 1 hr followed by irradiation with 2.5 Gy IR and measured after 6 days by MTT assay", "type": "functional", "procedure,_shortened": "as §3"}}, "note": "Activity calls are given as the source filed them. No cut-off for these calls is given here."}
{"smiles": "COc1ccc2c(c1)N(CCO)C1=C(C(=O)OC1)C2c1ccccc1", "note": "(configuration not stated)", "values": [{"measurement": "Activity", "setting": "[1]", "result": "Active"}, {"measurement": "fractional inhibitory concentration index (FICI)", "setting": "[2]", "result": 0.437}, {"measurement": "CI", "setting": "[3]", "result": 0.314}, {"measurement": "Activity", "setting": "[4]", "result": "Tde"}, {"measurement": "inhibition", "setting": "[5]", "result": "Active"}, {"measurement": "Ratio IC50", "setting": "[6]", "result": 13}, {"measurement": "fractional inhibitory concentration index (FICI)", "setting": "[7]", "result": 0.264}, {"measurement": "fractional inhibitory concentration index (FICI)", "setting": "[8]", "result": 0.728}, {"measurement": "Activity", "setting": "[9]", "result": "Active"}, {"measurement": "CI", "setting": "[10]", "result": 0.377}, {"measurement": "CI", "setting": "[11]", "result": 0.386}, {"measurement": "Activity", "setting": "[12]", "result": "Active"}, {"measurement": "CI", "setting": "[13]", "result": 0.603}, {"measurement": "fractional inhibitory concentration index (FICI)", "setting": "[14]", "result": 0.713}, {"measurement": "Activity", "setting": "[15]", "result": "inactive"}, {"measurement": "CI", "setting": "[16]", "result": 1.753}, {"measurement": "CI", "setting": "[17]", "result": 0.406}]}
